The campaign covered roughly 300,000 compounds. About 1,000 (0.33%) were called active.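 How the source made its calls: active means inhibition above the mean of all tested compounds plus 3 SD, set per screening campaign (cut at about 45% in these data); inactive means the rest.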 The full list was thinned out, with actives kept by preference.
These compounds were tested on HCV core protein (residues 1-106) dimerization (assay: blockers of core106 self-association – biochemical, TR-FRET, high-throughput, primary screen (AID 1899)). Conditions: TR-FRET GST/Flag-core106 dimerization, 1536-well; at 5 µM; stronger effect = higher value.
How it was run: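 Assay system: GST-tagged and Flag-tagged HCV core protein residues 1-106 / Times: compound-protein-antibody incubation 4 h at 22.5 °C / Signal: time-resolved FRET, ex 340 nm, em 617 and 671 nm / Evaluation: % inhibition based on acceptor/donor emission ratio / Benchmarks: wells lacking GST-core106 and wells with excess unlabelled core106 / Repeats: singlicate, one well per compound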

inhibition, active:
Cc1cc(C2=NNC(=Nc3ccc(S(=O)(=O)N4CCOCC4)cc3)SC2)c(C)n1CC1CCCO1 (configuration not stated) 55.5%
CN(C(=O)COC(=O)c1cc(-c2ccco2)nc2ccccc12)C1CCS(=O)(=O)C1 (configuration not stated) 77.2%
O=C(NCc1ccccn1)c1ccc2nc(-c3ccco3)c(-c3ccco3)nc2c1 77.7%
Cc1ccc(Cc2cnc(NC(=O)/C(C#N)=C/c3ccc(-c4cccc([N+](=O)[O-])c4)o3)s2)cc1 46.7%
O=c1cc(CN2CCN(S(=O)(=O)/C=C/c3ccccc3)CC2)c2ccc(O)cc2o1 52.2%
O=[N+]([O-])C(=c1ccc2c(c1)N1C3=C(CCCC3)CC3CCCCC31N=2)[N+](=O)[O-] (configuration not stated) 62.9%
Cc1nn2c(c1-c1ccccc1)N=C(c1ccco1)CC2c1ccccc1 (configuration not stated) 54.2%
O=C(CCCN1C(=O)/C(=C\c2ccco2)SC1=S)Nc1cccc2ccccc12 50.6%
CCOc1ccccc1/C=c1\sc2nc(-c3ccco3)nn2c1=O 62.2%
CCC(c1nnnn1Cc1ccco1)N(Cc1cc2cc(OC)ccc2[nH]c1=O)C1CCCCC1 (configuration not stated) 53.5%
O=C(Cc1ccc(S(=O)(=O)N2CCCC2)s1)NC1CCCCCC1 48%

inhibition, inactive:
C/C(=N\NC(=O)CC(C)C)c1c(C(F)(F)F)[nH]n(-c2nc3ccccc3s2)c1=O -0.73%
CNC(=O)C1CCN(S(=O)(=O)c2c(C)noc2/C=C/c2cccc(C)c2)CC1 -2.65%
CCOC(=O)Cn1c(=O)oc2cc(S(=O)(=O)N(C)Cc3ccco3)ccc21 -1.55%
COc1ccccc1N1CCN(CC(=O)NC(=O)NCc2ccco2)CC1 -7.99%
COc1ccc(S(=O)(=O)N2CCOC2CNC(=O)C(=O)NCc2ccc(F)cc2)cc1 (configuration not stated) -0.93%
CCC(c1nnnn1Cc1ccco1)N(CCc1ccccc1)Cc1cc2ccc(OC)cc2[nH]c1=O (configuration not stated) 14.3%
C=CCC(Nc1ccccc1)c1cccc(OC)c1OC (configuration not stated) 2.92%
O=C(NC1CCCCC1)C1CCCN(S(=O)(=O)c2ccc(Br)s2)C1 (configuration not stated) 3.6%
CCOC(=O)/C=c1\s/c(=C\c2ccc(C#N)cc2)c(=O)n1CC(=O)Nc1cccc(C)c1C 11.6%
Nc1c(-c2ccc(F)cc2)cnc2ncnn12 0.37%
CCCCC1=CC2=CC(=O)C(C)(OC(=O)CC)C(=O)C2=CN1CCCOC(C)C (configuration not stated) 2.27%
COc1ccc(OC)c(CNC(=O)c2cc(=O)[nH]c3ccc(S(=O)(=O)N4CCCC4)cc23)c1 0.99%
Cc1cc(C)cc(NC(=O)NCc2ccccn2)c1 -2.74%
CC(C(=O)O)n1cnc2sc3c(c2c1=O)CCCC3 (configuration not stated) 0.01%
Cc1ccc(OCC(=O)Nc2nnc(-c3ccco3)s2)cc1 2.47%
CN(CC(=O)Nc1cccc2c1CCCC2)S(=O)(=O)c1ccc(Cl)cc1 1.71%
Cc1ccc(/C=N/NC(=O)COc2ccccc2-c2ccccc2)cc1 -1.07%
Fc1ccc(-c2ccc(NCCN3CCOCC3)nn2)cc1 -9.05%
COc1ccc(OCC(=O)NN2Cc3ccccc3C2=N)cc1 -6.41%
O=C(Cc1ccc(S(=O)(=O)N2CCOCC2)s1)NCCC(c1ccccc1)c1ccccc1 44.1%
CC(C)=CCc1c(O)c(CC=C(C)C)c2occ(-c3ccc(O)cc3)c(=O)c2c1O -3.16%
Cc1ccc(NS(=O)(=O)c2c(C)[nH]c(=O)[nH]c2=O)cc1C -1.79%
CCOc1ccc2c(c1)C(c1ccc(C)cc1)=NNC(c1ccc(C)cc1)=N2 6.95%
COc1ccc(/C=N/N=C/c2c[nH]c(=O)c(C#N)c2Nc2ccccc2)cc1 9.36%
CCOC(=O)c1c(C)[nH]c(C2=NNC(=NC(C)COC)SC2)c1C (configuration not stated) -2.46%
Cc1ccc(C)c2[nH]c(=O)c(CN(Cc3cccnc3)C(=S)NCc3ccco3)cc12 7.88%
Cc1cc2nc3c(=O)n(Cc4ccccc4)c(=O)[nH]c3nc2cc1N 7.8%
Cc1cccc(NC(=O)CN2CCCN(S(=O)(=O)c3ccc(Br)s3)CC2)c1 3.89%
CCOc1ccc(/C=C(/NC(=O)c2ccccc2)C(=O)NCCC(=O)O)cc1 2.36%
COc1ccc2oc(=O)c(C(=O)NCc3ccccn3)cc2c1 -1.18%
COc1ccc(OC)c(NC(=O)N[C@H](Cc2ccccc2)C(=O)NN)c1 -4.04%
Cc1ccc(NC(=O)CN(C)C(=O)COC(=O)C(C)(C)Oc2ccc(Cl)cc2)cc1 2.08%
COc1cccc(OC)c1CN(C)C(=O)c1cnccc1C(F)(F)F -2.76%
CC1(c2nnc(-c3ccncc3)o2)CC(c2cccnc2)=NO1 (configuration not stated) 1.13%
CSc1nc(-c2ccco2)nn1C(=O)CCc1ccccc1 -2.5%
COc1ccc(NC(=O)c2ccccc2CC[N+](=O)[O-])cc1 1.6%
CNc1nnc(-c2ccco2)s1 -7.57%
COc1ccc(NC(=O)c2cc(-c3ccc(C)o3)nc3ccccc23)cc1 17.9%
COc1ccccc1N(CC(=O)Nc1ccc(C(F)(F)F)cc1)S(C)(=O)=O -4.98%
CCOc1ccc(C(=O)Nc2ccncc2)cc1 -4.79%
Cc1ccc(S(=O)(=O)c2c[nH]c3ccc(Cl)cc3c2=O)cc1 0.6%
O=C(CCc1ccccc1)Nc1ccc(NC(=O)C2CC2)nc1 3.25%
O=C(COc1ccc([N+](=O)[O-])cc1)Nc1ccc(N2CCCC2)cc1 9.26%
Fc1ccc2c(c1)C(c1cccnc1)=NNC(c1cccs1)=N2 -0.24%
C=CCC1(C#N)C(=S)NC(C)=C(C(=O)OCC)C1c1ccccc1 (configuration not stated) -0.47%
COc1ccc(S(=O)(=O)N2CCN(c3ncnc4c(-c5ccccc5)nsc34)CC2)cc1 5.78%
